Test results taken from PubChem BioAssay AID1800 (The Scripps Research Institute Molecular Screening Center, 2009).
Screen size: about 290,000 compounds; about 1,600 (0.55%) were called active.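 How the source made its calls: active means inhibition above the mean of all tested compounds plus 3 SD, set per campaign (cut at about 35% in these data); inactive means the rest.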 For the sample, actives were picked, then their nearest neighbours and some compounds at random.

The molecules below were run on Hepatitis C virus NS3 helicase (assay: HCV NS3 DNA unwinding blockers – biochemical, Cy5 molecular beacon fluorescence, primary screen (AID 1800;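 further: 0% = DMSO wells and 100% = thioflavine S control wells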)). Settings: at 10.9 µM, hits give high values.
How it was run: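 Control set: DMSO versus 110 µM thioflavine S; Material: NS3 helicase fragment of HCV; Measured by: Cy5 fluorescence at 0 and 60 min, beacon hairpin quenching; Read-out basis: percent inhibition from t60/t0 fluorescence ratio; Times: reaction time 60 min, 25 °C; Repeats: single replicate; Compound dosing: single dose, 10.9 µM nominal final, DMSO 0.8% final.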
`O=C(CNc1cccc(S(=O)(=O)N2CCCCC2)c1)Nc1ccccc1F` was tested, and the inhibition was -2.03% (inactive). For `COc1ccc(C(=O)CC(=O)C(=O)Nc2cc([N+](=O)[O-])ccc2OC)cc1`, the inhibition was 12.6% (inactive). In the case of `Cc1cccc(N2CCN(C(C)C(=O)N3CCc4ccccc43)CC2)c1C` (stereo not given), the inhibition is reported as -14.8% (inactive). For `COc1ccc(NC(=O)CCC(=O)Nc2cc(OC)c(NC(=O)c3ccco3)cc2OC)c(OC)c1`, the inhibition was 7.66% (inactive). With `CC1=C(C(=O)OCC2CCCCC2)C(c2ccc(F)cc2)NC(=O)N1` (stereo not given) the inhibition was 0.43% (inactive). In the case of `COc1ccc(OCC(=O)Nc2nnc(-c3ccco3)s2)cc1`, the inhibition is reported as 58.5% (active). For `CCOc1ccc(C(C(=O)NCCOC)N(CCOC)C(=O)CCC(=O)Nc2ccccn2)cc1` (stereo not given), the inhibition was 38.9% (active). `CN(c1ccccc1)c1ccc(/C=c2\s/c(=C(/C#N)C(=O)C(C)(C)C)n(Cc3ccco3)c2=O)cc1` was tested, and the inhibition was 37% (active). `CCOC(=O)c1c(-c2ccccc2)oc2ccc(OCC(N)=O)cc12` was tested, and the inhibition was -0.28% (inactive). `O=C(Oc1ccc(C(=S)N2CCOCC2)cc1)c1ccc(F)cc1` was tested, and the inhibition was -0.77% (inactive). For `COc1cc(CNC2CCCC2)c(Br)cc1OCc1ccccc1`, the inhibition was -30.4% (inactive). `O=C(Oc1ccc([N+](=O)[O-])cc1)c1ccc(Cl)c(S(=O)(=O)N2CCCCC2)c1` was tested, and the inhibition was 7.15% (inactive). For `Cc1ccc(/C=C/C(=O)Nc2ccc([N+](=O)[O-])c(NC(=O)/C=C/c3ccc(C)o3)c2)o1`, the inhibition was 46.7% (active). In the case of `COc1cc(NC(=O)CCS(=O)(=O)c2ccc3c(c2)oc(=O)n3C)cc(OC)c1`, the inhibition is reported as 3.01% (inactive). In the case of `CSc1c(SCc2ccccc2)cnn(Cc2ccccc2)c1=O`, the inhibition is reported as 48.3% (active). With `CCc1ccc(NC(=O)CS(=O)CC(=O)N2CCN(c3ccccc3F)CC2)cc1` (stereo not given) the inhibition was 8.61% (inactive). `CC1=NN(C(N)=S)C(=O)C1N=Nc1cc(Cl)ccc1Cl` (stereo not given) was tested, and the inhibition was 34.2% (inactive). In the case of `CCOc1ccc(S(=O)(=O)N2CCC(C(=O)NCc3ccccn3)CC2)cc1Cl`, the inhibition is reported as 4.14% (inactive). For `O=C(Oc1ccc(F)cc1)N1CCOCC1`, the inhibition was 4.09% (inactive). With `CC1=NN(c2ccc(Cl)c(C(=O)O)c2)C(=O)/C1=C/c1ccc(-c2ccccc2[N+](=O)[O-])o1` the inhibition was 43.5% (active). `CCOc1ccc2sc(NS(=O)(=O)c3ccc(N)cc3)nc2c1` was tested, and the inhibition was -15.8% (inactive). In the case of `CCOc1ccc(CN2CCN(Cc3c[nH]c4ccccc34)CC2)cc1`, the inhibition is reported as -65.4% (inactive). In the case of `Cc1ccc(S(=O)(=O)NCCC(=O)Nc2cccc(S(N)(=O)=O)c2)cc1C`, the inhibition is reported as -12.2% (inactive). With `COC(OC)c1ccnc(SCc2ccccc2Cl)n1` the inhibition was -11.3% (inactive). `Cc1ccccc1CCNC(=O)C1CCC(=O)N(Cc2ccc(Cl)cc2)C1` (stereo not given) was tested, and the inhibition was -13.2% (inactive). With `COc1ccc(S(=O)(=O)N2CCSCC2)cc1` the inhibition was 9.62% (inactive). For `CN(C)[C@@H]1C(=O)C(C(N)=O)=C(O)[C@@]2(O)C(=O)C3=C(O)c4c(O)ccc(Cl)c4[C@@H](O)[C@H]3C[C@@H]12`, the inhibition was 39.9% (active). In the case of `Clc1ccccc1CSc1nnc(-c2ccco2)c(-c2ccco2)n1`, the inhibition is reported as 53.8% (active). With `O=c1nc2s/c(=C\c3ccco3)c(=O)n2nc1Cc1ccccc1` the inhibition was 45.8% (active). For `CCc1nnc(NC(=O)/C=C/c2ccc(C)o2)s1`, the inhibition was 8.82% (inactive). For `CS(=O)(=O)N1CCc2cc(C(=O)Nc3ccccc3Br)ccc21`, the inhibition was 5.96% (inactive). In the case of `COc1ccc(/C=C(/NC(=O)c2ccccc2)C(=O)Nc2cccc(C(=O)O)c2)cc1`, the inhibition is reported as 3.56% (inactive). In the case of `CNc1nnc(-c2ccco2)s1`, the inhibition is reported as -1.81% (inactive). `O=C(O)CCCC(=O)N1N=C(c2ccco2)CC1c1ccco1` (stereo not given) was tested, and the inhibition was 1.26% (inactive). In the case of `COCC(C)n1c(C)cc(C(=O)COc2ccc(C)nc2[N+](=O)[O-])c1C` (stereo not given), the inhibition is reported as 2.44% (inactive). `Cc1cccc(N=C2NC(=O)/C(=C/c3cn(C)c4ccccc34)S2)c1` was tested, and the inhibition was -2.21% (inactive). In the case of `Cc1nn2c(c1-c1ccccc1)N=C(c1ccco1)CC2c1ccccc1` (stereo not given), the inhibition is reported as 39.1% (active). `COC(=O)c1ccccc1NC(=O)C1CCN(C(=O)N2CCOc3ccccc32)CC1` was tested, and the inhibition was -12.1% (inactive). With `COc1ccc(N(C(=O)c2snc(C(N)=O)c2N)C(C(=O)NC2CCCC2)c2ccc(C)o2)c(OC)c1` (stereo not given) the inhibition was -6.52% (inactive). For `Cc1ccc(S(=O)(=O)NCC(=O)N(CC(=O)NCC2CCCO2)c2cccc(F)c2)cc1` (stereo not given), the inhibition was -2.87% (inactive). In the case of `COC1=C/C(=C/c2c(N)n3nc(CC(=O)N4CCOCC4)sc3nc2=O)C=CC1=O`, the inhibition is reported as 13.6% (inactive). In the case of `COc1ccc(C(=O)/C=C/c2ccc(OC3CSC3)cc2)cc1`, the inhibition is reported as -2.94% (inactive). In the case of `CC(=O)C1=C(O)C(=O)N(c2ccc(Br)cc2)C1c1ccc([N+](=O)[O-])cc1` (stereo not given), the inhibition is reported as 36% (active). `CC(C)C(=O)Nc1oc(-c2ccccc2)cc1C#N` was tested, and the inhibition was 2.07% (inactive). With `CCn1cc(C(=O)OCC(=O)Nc2cccc(C)c2)c(=O)c2ccc(C)nc21` the inhibition was 4.57% (inactive). In the case of `C/C(=C\c1ccco1)C1Nc2cccc3cccc(c23)N1`, the inhibition is reported as 15% (inactive). `O=C(NCc1ccccn1)c1ccc2nc(-c3ccco3)c(-c3ccco3)nc2c1` was tested, and the inhibition was 31.3% (inactive). With `O=C1CCN(C(=S)NCCc2ccccc2)CC1` the inhibition was -6.74% (inactive). In the case of `O=C(C1=C(O)C(=O)N(Cc2ccccc2)C1c1ccco1)c1ccco1` (stereo not given), the inhibition is reported as 17.3% (inactive). In the case of `CCC(NC(=O)C1CCCC1)c1ccc(C)cc1` (stereo not given), the inhibition is reported as 1.79% (inactive). For `Cc1ccc(NC(=O)[C@H](Cc2ccccc2)NC(=O)C2CCNCC2)cc1`, the inhibition was -12.4% (inactive). `CN(C)S(=O)(=O)c1cccc(-c2nn(-c3ccccc3)cc2/C=C2\SC(=S)N(CC(=O)O)C2=O)c1` was tested, and the inhibition was 9.49% (inactive). In the case of `COc1ccccc1N1CCN(C(=O)CCS(=O)(=O)c2ccc3c(c2)NC(=O)C(C)S3)CC1` (stereo not given), the inhibition is reported as 38.1% (active). `CNS(=O)(=O)c1cccc(C(=O)NCC2CCCCC2)c1` was tested, and the inhibition was -9.16% (inactive). With `Cc1ccc(-c2ccnc3[nH]n(-c4ccccc4)c(=O)c23)cc1` the inhibition was 15.7% (inactive). For `O=C(c1cccc(-n2cccc2)c1)N1CCN(S(=O)(=O)c2ccc(F)cc2)CC1`, the inhibition was 77% (active). In the case of `O=C(CCCN1C(=O)/C(=C\c2ccccc2)SC1=S)Nc1ccccc1O`, the inhibition is reported as -2.1% (inactive). In the case of `COc1ccc(/C=C(/NC(=O)c2ccco2)C(=O)Nc2ccc(C(C)=O)cc2)cc1`, the inhibition is reported as 2.61% (inactive). With `Brc1ccc(CSc2ccc(-c3ccco3)nn2)cc1` the inhibition was 3.25% (inactive). With `COC(=O)c1cc(S(=O)(=O)N2CCC(C(N)=O)CC2)oc1C` the inhibition was 4.32% (inactive). In the case of `CC1Sc2ccc(S(=O)(=O)CCC(=O)NCc3ccccc3Cl)cc2NC1=O` (stereo not given), the inhibition is reported as 8.3% (inactive). In the case of `Cc1ccc(S(=O)(=O)N2CCN(C)CC2)cc1C(=O)NC1CCCCC1`, the inhibition is reported as 0.44% (inactive). With `NS(=O)(=O)c1ccc(-c2ccc(/C=C3\SC(=O)NC3=O)o2)cc1` the inhibition was 60.5% (active). In the case of `COC(=O)CN1C(=O)C(O)=C(C(C)=O)C1c1ccc([N+](=O)[O-])cc1` (stereo not given), the inhibition is reported as -0.09% (inactive). In the case of `O=C1OC(c2ccc(Cl)cc2)=N/C1=C\c1cccnc1`, the inhibition is reported as 5.47% (inactive). For `COC(=O)C1=C(C)N(c2ccc(Br)cc2)C(=O)/C1=C\c1ccco1`, the inhibition was 17.4% (inactive). `Cc1cccc(NC(=O)CCn2c(=O)oc3ccccc32)c1` was tested, and the inhibition was -6.84% (inactive). In the case of `COCCNC(=O)Nc1ccc2nc(-c3ccco3)c(-c3ccco3)nc2c1`, the inhibition is reported as 42.2% (active). `Cc1ccc(OCC(=O)c2cc(C)n(Cc3ccco3)c2C)c([N+](=O)[O-])n1` was tested, and the inhibition was 41.5% (active). `O=C1/C(=C\c2ccsc2)NC(=S)N1c1ccccc1` was tested, and the inhibition was 11% (inactive). `Cc1cccc(CCNS(=O)(=O)c2ccc3c(c2)NC(=O)CO3)c1` was tested, and the inhibition was -2.06% (inactive). In the case of `CC(=O)NN1C(=O)c2ccccc2NC1c1ccccc1` (stereo not given), the inhibition is reported as -4.55% (inactive). For `Cc1ccc(C(=O)CSc2ccccc2C(=O)O)cc1`, the inhibition was 2.55% (inactive). `O=C1NN(c2ccccc2)C(=O)/C1=C/c1ccc(-c2cccc(C(=O)O)c2)o1` was tested, and the inhibition was 54.3% (active). `CCOC(=O)c1nnn(-c2nonc2OC)c1-c1ccccc1` was tested, and the inhibition was 5.43% (inactive). `Cc1[nH]n(C(N)=S)c(=O)c1N=Nc1ccc(Cl)cc1Cl` was tested, and the inhibition was 44.7% (active). For `CCOC(=O)c1c(N)nn(C(=O)c2ccccc2)c1-c1ccccc1`, the inhibition was -7.63% (inactive). For `COc1ccc(C(=O)N(C)CC(O)c2ccccc2)cc1OC1CCN(C(C)=O)CC1` (stereo not given), the inhibition was 32.3% (inactive). In the case of `CC(=O)C1=C(O)C(=O)N(c2cccnc2)C1c1ccc([N+](=O)[O-])cc1` (stereo not given), the inhibition is reported as -3.05% (inactive). For `O=S(=O)(NCc1ccc(Cl)cc1Cl)c1cccs1`, the inhibition was 7.61% (inactive). In the case of `O=C(O)c1cc(S(=O)(=O)NC2CCCc3ccccc32)ccc1O` (stereo not given), the inhibition is reported as 7.44% (inactive). `CC(=O)N/N=C/c1cc2c(cc1[N+](=O)[O-])OCO2` was tested, and the inhibition was 3.66% (inactive). With `O=c1c(-c2ccccc2Cl)c[nH]n1-c1ccccc1` the inhibition was 3.07% (inactive). `CCCCOC(=O)Nc1nnc(CC(=O)NCc2ccccc2)s1` was tested, and the inhibition was 8.31% (inactive). For `Cc1cc2c(cc1C)N(C(=O)CN1C(=O)c3ccccc3C1=O)C(C)(C)c1ssc(=S)c1-2`, the inhibition was -5.01% (inactive). In the case of `Cc1cc(S(=O)(=O)N2CCOCC2)ccc1OCC(=O)N1CCOCC1`, the inhibition is reported as -4.99% (inactive). In the case of `CC(C)c1ccc(C2C(C(=O)c3ccco3)=C(O)C(=O)N2CC2CCCO2)cc1` (stereo not given), the inhibition is reported as 55.9% (active). With `CCc1cc2c(=O)n(-c3ccccc3)c(SCC(=O)O)nc2s1` the inhibition was 5.68% (inactive). With `CCOc1ccc(N(C)S(=O)(=O)c2cnc[nH]2)cc1` the inhibition was 4.43% (inactive). For `CCOc1ccc(N(C(=O)c2snc(C(N)=O)c2N)C(C(=O)NCC2CCCO2)c2c[nH]c3ccccc23)cc1` (stereo not given), the inhibition was -29.3% (inactive).
